≈ marks a conversion by molar mass, not a printed value.
Assays:
[1] = tested on: Mycobacterium tuberculosis; experiment: Antitubercular activity against Mycobacterium tuberculosis infected in macrophages assessed as reduction in colony forming unit; format: functional
[2] = tested on: Mycobacterium tuberculosis; experiment: Antitubercular activity against Mycobacterium tuberculosis H37Rv by low oxygen recovery assay; format: functional
Summary of the method: (§1)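 Nonreplicating M. tuberculosis H37Rv cultures; MIC determined by low oxygen recovery assay (LORA), run as previously described.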

Mus musculus [3] = experiment: Plasma concentration in BALB/c mouse assessed as 5-((2,8-bis(trifluoromethyl)qu inolin-4-yloxy)methyl)isoxazole-3-carboxylic acid at 400 mg/kg, po after 30 mins; format: ADME, organism-based; design: dose 400 mg/kg, route oral; conditions: in vivo, 0.5 h
Summary of the method: (§2)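 Female BALB/c mice (20-22 g), groups of twelve, single oral 400 mg/kg dose as a 20 mg/mL suspension in 0.5% carboxymethyl cellulose. Retro-orbital blood at 0, 15, 30, 45, 90 and 120 min. Plasma obtained by centrifugation, then precipitated with three volumes of acetonitrile containing internal standard. Parent and metabolites quantified by LC-MS-MS using positive electrospray and selected reaction monitoring.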

[4] = tested on: Mycobacterium tuberculosis; experiment: Antitubercular activity against non replicating Mycobacterium tuberculosis; format: functional; summary of the method: as §1
[5] = Cmax in BALB/c mouse at 400 mg/kg, po; format: ADME, organism-based; design: dose 400 mg/kg, route oral; conditions: in vivo; summary of the method: as §2
Mus musculus [6] = experiment: Tmax in BALB/c mouse assessed as 2,8-bis(trifluoromethyl)quinol in-4-ol at 400 mg/kg, po; format: ADME, organism-based; design: dose 400 mg/kg, route oral; conditions: in vivo; summary of the method: as §2
[7] = Selectivity index, ratio of IC50 for Vero cells to IC50 for Mycobacterium tuberculosis H37Rv by low oxygen recovery assay; format: toxicity, cell-based; conditions: monkey, read-out: Ratio IC50
[8] = tested on: Mycobacterium tuberculosis; experiment: Antitubercular activity against Mycobacterium tuberculosis H37Rv at pH 6.8 by Alamar blue susceptibility assay; format: functional
Summary of the method: (§3)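 Replicating M. tuberculosis H37Rv cultures; MIC by microplate Alamar Blue assay (MABA) at pH 6.8, run as previously described.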

[9] = Half life in BALB/c mouse at 400 mg/kg, po; format: ADME, organism-based; design: dose 400 mg/kg, route oral; conditions: in vivo; summary of the method: as §2
Vero = experiment: Cytotoxicity against african green monkey Vero cells after 72 hrs; format: cell-based; conditions: Chlorocebus sabaeus
Summary of the method: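 VERO green monkey kidney cells exposed to compound for 72 h.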

Mus musculus [10] = experiment: Plasma concentration in BALB/c mouse assessed as 5-((2,8-bis(trifluoromethyl)qu inolin-4-yloxy)methyl)isoxazole-3-carboxylic acid at 400 mg/kg, po after 90 mins; format: ADME, organism-based; design: dose 400 mg/kg, route oral; conditions: in vivo, 1.5 h; summary of the method: as §2
Mus musculus [11] = experiment: Cmax in BALB/c mouse assessed as E-Ethyl 5-[2-(4-quinolinyl)eth enyl]-3-isoxazolecarboxylate at 400 mg/kg, po; format: ADME, organism-based; design: dose 400 mg/kg, route oral; conditions: in vivo; summary of the method: as §2
[12] = AUC in BALB/c mouse at 400 mg/kg, po; format: ADME, organism-based; design: dose 400 mg/kg, route oral; conditions: plasma; summary of the method: as §2
[13] = tested on: Mycobacterium tuberculosis; experiment: Antitubercular activity against replicating Mycobacterium tuberculosis; format: functional; summary of the method: as §3
Mus musculus [14] = experiment: Cmax in BALB/c mouse assessed as 2,8-bis(trifluoromethyl)quinol in-4-ol at 400 mg/kg, po; format: ADME, organism-based; design: dose 400 mg/kg, route oral; conditions: in vivo; summary of the method: as §2
[15] = Selectivity index, ratio of IC50 for Vero cells to IC50 for Mycobacterium tuberculosis H37Rv by Alamar blue susceptibility assay; format: toxicity, cell-based; conditions: monkey, read-out: Ratio IC50
Mus musculus [16] = experiment: Plasma concentration in BALB/c mouse assessed as 5-((2,8-bis(trifluoromethyl)qu inolin-4-yloxy)methyl)isoxazole-3-carboxylic acid at 400 mg/kg, po after 3 hrs; format: ADME, organism-based; design: dose 400 mg/kg, route oral; conditions: in vivo

Row | Compound | MIC [2] | selectivity ratio [7] | MIC [8] | IC50 (Vero) | selectivity ratio [15] | other results
1 | CCOC(=O)c1cc(COc2cc(C(F)(F)F)nc3c(C(F)(F)F)cccc23)on1 | 12.2 µM (≈ 5.3 µg/mL) | > 10.5 | 0.9 µM (≈ 0.391 µg/mL) | > 128 µM | > 144 | EC90 [1]: 4.1 µM; Cp (Mus musculus [3]): 0.4 µg/mL; MIC [4]: 12.2 µM (≈ 5.3 µg/mL); Cmax [5]: 1 µM; Tmax (Mus musculus [6]): 0.5 h; half-life [9]: 1.6 h; Cp (Mus musculus [10]): 0.026 µg/mL; Cmax (Mus musculus [11]): 0.03 µg/mL; AUC [12]: 2.2 µM·h; MIC [13]: 0.9 µM (≈ 0.391 µg/mL); Cmax (Mus musculus [14]): 2.71 µg/mL; Cp (Mus musculus [16]): 0.1 µg/mL
2 | CCOC(=O)c1cc(C(C)(C)Oc2cc(C(F)(F)F)nc3c(C(F)(F)F)cccc23)on1 | 22.1 µM (≈ 10.2 µg/mL) | 1 | 6.8 µM (≈ 3.14 µg/mL) | 23 µM | 0.6 | 
3 | CCOC(=O)c1cc(CCc2cc(C(F)(F)F)nc3c(C(F)(F)F)cccc23)on1 | 12.6 µM (≈ 5.45 µg/mL) | > 10.2 | 5.7 µM (≈ 2.46 µg/mL) | > 128 µM | > 22.5 | 
4 | CCOC(=O)c1cc(/C=C\c2ccnc3ccccc23)on1 | 3 µM (≈ 0.883 µg/mL) | > 42.7 | 0.6 µM (≈ 0.177 µg/mL) | > 128 µM | > 213 | 
5 | CCOC(=O)c1cc(/C=C\c2cc(C(F)(F)F)nc3ccc(C(F)(F)F)cc23)on1 |  |  |  | > 128 µM |  | 
6 | CCOC(=O)c1cc(/C=C/c2ccnc3ccccc23)on1 | 2.6 µM (≈ 0.765 µg/mL) | > 49.2 | 0.2 µM (≈ 0.0589 µg/mL) | > 128 µM | > 640 | Cmax [5]: 61.7 µM; half-life [9]: 1.9 h; AUC [12]: 156 µM·h
7 | CCOC(=O)c1cc(C(=O)Nc2cc(C(F)(F)F)nc3c(C(F)(F)F)cccc23)on1 | > 128 µM |  | 29.5 µM (≈ 13.2 µg/mL) | > 128 µM | > 4.3 | 
8 | CCOC(=O)c1cc(/C=C/c2cc(C(F)(F)F)nc3c(C(F)(F)F)cccc23)on1 | 38.9 µM (≈ 16.7 µg/mL) | > 3.3 | 2.7 µM (≈ 1.16 µg/mL) | > 128 µM | > 47.5 | 
9 | CCOC(=O)c1cc(C(Oc2cc(C(F)(F)F)nc3c(C(F)(F)F)cccc23)c2ccccc2)on1 (stereo not drawn) | > 128 µM |  | > 128 µM | > 128 µM |  | 
10 | O=C(O)c1cc(/C=C/c2ccnc3ccccc23)on1 |  |  |  | > 128 µM |  | 
11 | CCOC(=O)c1cc(C(C)Oc2cc(C(F)(F)F)nc3c(C(F)(F)F)cccc23)on1 (stereo not drawn) | 20.7 µM (≈ 9.28 µg/mL) | > 6.2 | 4.2 µM (≈ 1.88 µg/mL) | > 128 µM | > 30.5 | 
12 | CCOC(=O)c1cc(CCc2ccnc3ccccc23)on1 | 22.5 µM (≈ 6.67 µg/mL) | > 5.7 | 2.7 µM (≈ 0.8 µg/mL) | > 128 µM | > 47.5 | 
13 | CCOC(=O)c1cc(/C=C\c2ccnc3ccc(OC)cc23)on1 | 2 µM (≈ 0.649 µg/mL) | > 64 | 1.6 µM (≈ 0.519 µg/mL) | > 128 µM | > 80 | 
14 | CCOC(=O)c1cc(/C=C/c2ccnc3ccc(OC)cc23)on1 | 1.1 µM (≈ 0.357 µg/mL) | > 116 | 0.4 µM (≈ 0.13 µg/mL) | > 128 µM | > 320 | 
15 | CCOC(=O)c1cc(/C=C/c2ccc3ncccc3c2)on1 | 9.3 µM (≈ 2.74 µg/mL) | > 13.8 | 0.9 µM (≈ 0.265 µg/mL) | > 128 µM | > 142 | 
16 | CCOC(=O)c1cc(-c2cc(C(F)(F)F)nc3c(C(F)(F)F)cccc23)on1 | 48.1 µM (≈ 19.4 µg/mL) | > 2.7 | 16.5 µM (≈ 6.67 µg/mL) | > 128 µM | > 7.8 | 
17 | CCCCC(Oc1cc(C(F)(F)F)nc2c(C(F)(F)F)cccc12)c1cc(C(=O)OCC)no1 (stereo not drawn) | 11.9 µM (≈ 5.84 µg/mL) | 3.6 | 116 µM (≈ 56.8 µg/mL) | 42.7 µM | 0.3 | 
18 | CCOC(=O)c1cc(/C=C\c2ccc3ncccc3c2)on1 | 12.4 µM (≈ 3.65 µg/mL) | > 10.3 | 1.3 µM (≈ 0.383 µg/mL) | > 128 µM | > 98.4 | 
19 | OC(c1cc(C(F)(F)F)nc2c(C(F)(F)F)cccc12)C1CCCCN1 (stereo not drawn) [MEFLOQUINE] | 7 µM (≈ 2.65 µg/mL) | 1.6 | 13 µM (≈ 4.92 µg/mL) | 11 µM | 0.9 | 
20 | CO[C@H]1/C=C/O[C@@]2(C)Oc3c(C)c(O)c4c(O)c(c(/C=N/N5CCN(C)CC5)c(O)c4c3C2=O)NC(=O)/C(C)=C\C=C\[C@H](C)[C@H](O)[C@@H](C)[C@@H](O)[C@@H](C)[C@H](OC(C)=O)[C@@H]1C [RIFAMPIN] | 2 µM (≈ 1.65 µg/mL) | 61 | 0.1 µM (≈ 0.0823 µg/mL) |  | 1220 | 
